Results: ChEMBL document CHEMBL1152911, “Synthesis and biological activities of a pH-dependently activated water-soluble prodrug of a novel hexacyclic camptothecin analog” (Bioorg Med Chem Lett, 2009)
Calls of active or inactive are those of the source. No cut-off for these calls is given here.

Assays:
[1] = Stability of compound in pH 2 phosphate buffer at room temperature assessed as prodrug remaining after conversion into active drug CH0793076 after 3 hrs; type: physicochemical; details: pH 2, 3 h
[2] = Stability of compound in pH 7.4 phosphate buffer at room temperature assessed as prodrug remaining after conversion into active drug CH0793076 after 3 hrs; type: physicochemical; details: pH 7.4, 3 h
[3] = Stability of compound in pH 5 phosphate buffer at room temperature assessed as prodrug remaining after conversion into active drug CH0793076 after 3 hrs; type: physicochemical; details: pH 5, 3 h
[4] = tested on: HCT-116; test: Antitumor activity against human BCRP-negative HCT116 cells xenografted in mouse at MTD of 100 mg/kg, iv administered as bolus once per week for 3 weeks; type: functional, organism-based; parameters: dose 100 mg/kg
[5] = tested on: HCT-116; test: Antitumor activity against human BCRP-negative HCT116 cells xenografted in mouse at MTD of 47 mg/kg, iv administered as bolus once per week for 3 weeks; type: functional, organism-based; parameters: dose 47 mg/kg
[6] = tested on: NCI-H460; test: Antitumor activity against human BCRP-positive NCI-H460 cells xenografted in mouse at MTD of 47 mg/kg, iv administered as bolus once per week for 3 weeks; type: functional, organism-based; parameters: dose 47 mg/kg
[7] = tested on: Plasma; test: Stability in monkey plasma assessed as time required for conversion into active drug CH0793076; type: ADME, cell-free, Macaca mulatta; details: rhesus monkey
[8] = tested on: Plasma; test: Stability in rat plasma assessed as time required for conversion into active drug CH0793076; type: ADME, cell-free
Method in brief: (§1)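 ¹⁴C-labelled prodrug was incubated in plasma of the stated species. Formation of ¹⁴C-labelled active drug was followed over an incubation time course of 0–3 min.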

[9] = Toxicity in mouse administered as bolus iv injection once per week for 3 weeks; type: organism-based; details: in vivo
[10] = Solubility in water; type: physicochemical
[11] = tested on: Plasma; test: Stability in mouse plasma assessed as time required for conversion into active drug CH0793076; type: ADME, cell-free
[12] = tested on: NCI-H460; test: Antitumor activity against human BCRP-positive NCI-H460 cells xenografted in mouse at MTD of 100 mg/kg, iv administered as bolus once per week for 3 weeks; type: functional, organism-based; parameters: dose 100 mg/kg
[13] = tested on: Plasma; test: Stability in dog plasma assessed as time required for conversion into active drug CH0793076; type: ADME, cell-free, Canis lupus familiaris; method in brief: as §1

| Compound | Stability [1] [%] | Stability [2] [%] | Stability [3] [%] | further results |
| --- | --- | --- | --- | --- |
| CCCCCN1C=Nc2cccc3nc4c(c1c23)Cn1c-4cc2c(c1=O)COC(=O)[C@@]2(CC)OC(=O)[C@H](C)N(C)C(=O)CN.Cl | 99 | 0 | 47 |  |
| CCCCCN1C=Nc2cccc3nc4c(c1c23)Cn1c-4cc2c(c1=O)COC(=O)[C@@]2(CC)OC(=O)CN(C)C(=O)CNC.Cl | 95 | 0 | 83 |  |
| CCCCCN1C=Nc2cccc3nc4c(c1c23)Cn1c-4cc2c(c1=O)COC(=O)[C@@]2(CC)OC(=O)OCCS(=O)(=O)CCN.Cl | 100 | 4 | 96 |  |
| CCCCCN1C=Nc2cccc3nc4c(c1c23)Cn1c-4cc2c(c1=O)COC(=O)[C@@]2(CC)OC(=O)CNC(=O)CNC.Cl | 100 | 73 | 100 |  |
| CCCCCN1C=Nc2cccc3nc4c(c1c23)Cn1c-4cc2c(c1=O)COC(=O)[C@@]2(CC)OC(=O)OCCS(=O)(=O)C[C@H](N)C(=O)OCC.Cl | 100 | 43 | 68 |  |
| CCCCCN1C=Nc2cccc3nc4c(c1c23)Cn1c-4cc2c(c1=O)COC(=O)[C@@]2(CC)OC(=O)CN(C)C(=O)C(C)(C)N.Cl | 78 | 0 | 0 |  |
| CCCCCN1C=Nc2cccc3nc4c(c1c23)Cn1c-4cc2c(c1=O)COC(=O)[C@@]2(CC)OC(=O)CN(C)C(=O)CN.Cl | 100 | 0 | 83 | Activity [4]: Active; Activity [5]: Active; Activity [6]: Active; Stability [7]: < 1 min; Stability [8]: < 1 min; MTD at 504 h [9]: 47 mg/kg; solubility [10]: > 10000 µg/mL; Stability [11]: < 1 min; Activity [12]: Active; Stability [13]: < 1 min |
| CCCCCN1C=Nc2cccc3nc4c(c1c23)Cn1c-4cc2c(c1=O)COC(=O)[C@@]2(CC)OC(=O)CNC(=O)CN.Cl |  | 47 | 100 |  |
